Key:
NCI-H460 [1] = test: Antiproliferative activity against human H460 cells assessed as reduction in cell growth at 8 uM incubated for 72 hrs by CCK-8 assay relative to control; assay type: functional
HepG2 [2] = test: Antiproliferative activity against human HepG2 cells assessed as reduction in cell growth at 2 uM incubated for 72 hrs by CCK-8 assay relative to control; assay type: functional
HepG2 [3] = test: Antiproliferative activity against human HepG2 cells assessed as reduction in cell growth at 8 uM incubated for 72 hrs by CCK-8 assay relative to control; assay type: functional
HCT-116 [4] = test: Antiproliferative activity against human HCT-116 cells assessed as reduction in cell growth at 8 uM incubated for 72 hrs by CCK-8 assay relative to control; assay type: functional
NCI-H460 [5] = test: Antiproliferative activity against human H460 cells assessed as reduction in cell growth at 2 uM incubated for 72 hrs by CCK-8 assay relative to control; assay type: functional
Histone deacetylase 1 = Histone deacetylase 1 (Homo sapiens, UniProt Q13547); test: Inhibition of recombinant human HDAC1 at 10 uM using SIRT1 as substrate incubated for 10 mins followed by substrate addition and measured after 30 mins by fluorescence based assay relative to control; conditions: time 40.0 min
Method in brief: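 Enzyme inhibition of HDAC1 measured at a single concentration of 10 µM, tested alongside the cell-growth screen.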

HCT-116 [6] = test: Antiproliferative activity against human HCT-116 cells assessed as reduction in cell growth at 2 uM incubated for 72 hrs by CCK-8 assay relative to control; assay type: functional

Sequence of Histone deacetylase 1 (Q13547 whole entry): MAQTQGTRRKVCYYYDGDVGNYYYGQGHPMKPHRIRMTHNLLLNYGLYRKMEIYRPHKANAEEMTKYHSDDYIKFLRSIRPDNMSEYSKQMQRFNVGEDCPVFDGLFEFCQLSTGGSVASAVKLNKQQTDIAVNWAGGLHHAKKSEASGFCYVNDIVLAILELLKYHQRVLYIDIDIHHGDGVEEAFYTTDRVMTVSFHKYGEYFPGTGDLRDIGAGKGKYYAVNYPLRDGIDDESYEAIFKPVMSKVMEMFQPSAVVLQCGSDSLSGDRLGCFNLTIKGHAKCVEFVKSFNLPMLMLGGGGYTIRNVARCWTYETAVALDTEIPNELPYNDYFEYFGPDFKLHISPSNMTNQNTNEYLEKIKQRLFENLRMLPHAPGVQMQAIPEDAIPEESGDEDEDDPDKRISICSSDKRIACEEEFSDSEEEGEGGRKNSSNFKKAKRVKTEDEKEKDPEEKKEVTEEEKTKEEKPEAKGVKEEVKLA

SMILES | inhibition at 8 µM (NCI-H460 [1]) | inhibition at 2 µM (HepG2 [2]) | inhibition at 8 µM (HepG2 [3]) | inhibition at 8 µM (HCT-116 [4]) | inhibition at 2 µM (NCI-H460 [5]) | inhibition (Histone deacetylase 1) | inhibition at 2 µM (HCT-116 [6])
CCCn1cnc2c(NCc3ccc(C(=O)Nc4ccccc4N)cc3)nc(Cl)nc21 | 39.2% | 12.4% | 14.1% | 29.6% | 31% | 11.4% | 28.5%
Nc1ccccc1NC(=O)/C=C/c1ccc(Cn2cnc3c(Nc4ccccc4)nc(Cl)nc32)cc1 | 28.7% | 16.4% | 41.9% | 30.9% | 2.05% | 14.8% | 7.75%
CC1CCN(c2nc(Cl)nc3c2ncn3Cc2ccc(/C=C/C(=O)Nc3ccccc3N)cc2)CC1 | 10.8% | 8.73% | 32.2% | 26.9% | 8.24% | 4.87% | 4.24%
CCCCn1cnc2c(NCc3ccc(C(=O)Nc4ccccc4N)cc3)nc(Cl)nc21 | 23.7% | 6.8% | 19.6% | 40.9% | 19.7% | 9.56% | 4.89%
Nc1ccccc1NC(=O)/C=C/c1ccc(Cn2cnc3c(Nc4cccc(OC(F)(F)F)c4)nc(Cl)nc32)cc1 | 66.7% | 16.2% | 37.6% | 5.23% | 2.1% | 40.3% | 2.8%
Nc1ccccc1NC(=O)/C=C/c1ccc(Cn2cnc3c(NC4CCCCC4)nc(Cl)nc32)cc1 | 24.9% | 3.83% | 42.6% | 18.7% | 8.09% | 28.2% | 3.34%
Cc1ccc(Nc2nc(Cl)nc3c2ncn3Cc2ccc(/C=C/C(=O)Nc3ccccc3N)cc2)cc1 | 51.3% | 33.6% | 43% | 15% | 31.3% | 41.8% | 0.27%
Nc1ccccc1NC(=O)/C=C/c1ccc(Cn2cnc3c(NCc4ccccc4)nc(Cl)nc32)cc1 | 49.1% | 11.5% | 37.7% | 17.4% | 4.62% | 22.5% | 2.85%
Nc1ccccc1NC(=O)/C=C/c1ccc(Cn2cnc3c(Nc4cccc(Cl)c4)nc(Cl)nc32)cc1 | 29.4% | 35.8% | 49.3% | 15.8% | 7.11% | 23.6% | 12.9%
CCCCn1cnc2c(Nc3cccc(Cl)c3)nc(NCCOCc3ccc(/C=C/C(=O)Nc4ccccc4N)cc3)nc21 | 51.1% | 20.4% | 30.4% | 10.8% | 25.7% | 24.6% | 4.76%
COC(CCn1cnc2c(NCc3ccc(C(=O)Nc4ccccc4N)cc3)nc(Cl)nc21)OC | 51.2% | 8.52% | 34.2% | 11.9% | 43.7% | 29.5% | 6.39%
Nc1ccccc1NC(=O)c1ccc(Cn2cnc3c(Nc4cccc(OC(F)(F)F)c4)nc(Cl)nc32)cc1 | 62.4% | 1.88% | 31.2% | 46.6% | 47.7% | 37.4% | 1.6%
Nc1ccccc1NC(=O)c1ccc(CNc2nc(Cl)nc3c2ncn3Cc2ccccc2)cc1 | 46.4% | 5.01% | 5.32% | 11.4% | 43.8% | 27.6% | 7.7%
